MT stabilizer – microtubule stabilization, imaging screen; HeLa tubulin immunostaining HCS, 24 h; share of cells brighter than vehicle mean+2SD; % tubulin-high responders, % at 10 µM; 0.83% of 200,000 active; AID 2205;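 active means plate Z-score above 3 for both tubulin-high and condensed-nucleus cell shares, with cell loss under 80%, at 10 µM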;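 further: anti alpha tubulin signal scored within the nucleus-defined area of each cell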
BaF3 tox – counter-screen for JAK2V617F inhibitors: parental Ba/F3 viability inhibitors. 1.1% of 220,000 active. inhibition, % at 5.6 µM. CellTiter-Glo ATP luminescence;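 active means inhibition above a per-campaign cutoff, the mean inhibition of all tested compounds plus 3 SD, cut at about 27% in these data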;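 further: 0% = DMSO wells and 100% = JAK Inhibitor I control wells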
APP 5UTR inh – APP translation inhibition | SH-SY5Y APP 5'UTR-luciferase reporter, luminescence | inhibition, % at 2 µM | 0.82% of 190,000 active;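 active means inhibition above a set limit, derived from the sample mean plus 3 SD, cut at about 45% in these data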
bCat nuc transl – alters nuclear translocation of beta-catenin in HeLa cells; immunofluorescence imaging; nuclear translocation activity, % at 5 µM; 0.3% of 190,000 active; AID 1665;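 active means nuclear translocation activity above 50% at 5 µM, with a well cell count of 50 or more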;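 further: per-cell ratio of nuclear to cytoplasmic median beta-catenin stain intensity; plate controls were DMSO negative control for no effect and GSK-3 inhibitor IX positive control for full effect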
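Test system: human HeLa cell line; Doses: 5 µM primary, 0.02–20 µM confirmation; Incubation: 24 h compound exposure, 37°C; Detection: beta-catenin immunofluorescence imaging with DAPI; Read-out: beta-catenin nuclear/cytoplasmic ratio, % activation.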
IEC-6 tox – IEC-6 cytotoxicity, counter-screen for KLF5 inhibitors; luminescence viability; inhibition, % at 5 µM; 0.78% of 290,000 active; AID 1825; in the data active means inhibition above about 22%;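 further: 0% = plate median of test compound wells and 100% = cytotoxic reference compound wells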
Ba/F3 V617F tox – lowers viability of Ba/F3 cells expressing EpoR and JAK2V617F; ATP luminescence; inhibition, % at 5.6 µM; 1.1% of 220,000 active;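 active means inhibition above the campaign mean plus 3 SD over all tested compounds, cut at about 24% in these data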;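 further: cytokine-independent growth of Ba/F3 cells driven by EpoR plus mutant JAK2; 0% = DMSO-treated cells and 100% = JAK inhibitor I control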
* hit, by the source's call; ! = not confirmed by another sample. Only some compounds are listed: those with a hit (about 2.2% of all), similar ones and a draw of the others.

COc1ccc(N(C(=O)c2snc(C(N)=O)c2N)C(C(=O)NC2CCCC2)c2cccs2)cc1OC (centres undefined) was read as IEC-6 tox 2.8.
COc1ccc2[nH]c(=O)c(CN(CC3CCCO3)C(=O)Nc3ccccc3OC)cc2c1 (centres undefined) was read as MT stabilizer 39.9*, BaF3 tox 2.9, APP 5UTR inh 13.7, bCat nuc transl 2.2, IEC-6 tox 2.1 and Ba/F3 V617F tox 1.7.
`c1ccc(CCCNCC2COc3ccccc3O2)cc1` (centres undefined) gave MT stabilizer 2.5, BaF3 tox -0.3, APP 5UTR inh 72.9*, bCat nuc transl 0.9, IEC-6 tox 2.0 and Ba/F3 V617F tox 1.1.
Screening O=C(Nc1ccc(F)cc1F)N1CCCN(c2ccc(C(F)(F)F)cn2)CC1 returned BaF3 tox 2.4, bCat nuc transl 0.6, IEC-6 tox 2.5 and Ba/F3 V617F tox 3.6.
CC[C@H](C)C(=O)O[C@H]1CCC=C2C=C[C@H](C)[C@H](CC[C@@H]3C[C@@H](O)CC(=O)O3)[C@H]21 was read as MT stabilizer 10.1, BaF3 tox 26.7*!, APP 5UTR inh 5.1, bCat nuc transl -1.4, IEC-6 tox 2.9 and Ba/F3 V617F tox 62.2*.
For COc1ccc(NC(=O)CN(c2ccc([N+](=O)[O-])cc2)S(=O)(=O)c2ccccc2)cc1 the results were MT stabilizer 14.2*, BaF3 tox -1.3, APP 5UTR inh 30.4, bCat nuc transl 2.6, IEC-6 tox -7.8 and Ba/F3 V617F tox -4.3.
`O=C(Oc1c(CN2CCOCC2)cc(Cl)c2cccnc12)c1ccccc1Cl` gave MT stabilizer 4.1, BaF3 tox 6.6, APP 5UTR inh 53.1*, bCat nuc transl 1.5, IEC-6 tox -2.4 and Ba/F3 V617F tox 0.9.
`COc1ccccc1OCCSc1nc2ccccc2c(=O)[nH]1` gave MT stabilizer 3.3, BaF3 tox 95.4*, APP 5UTR inh -12.1, bCat nuc transl -1.3, IEC-6 tox 2.6 and Ba/F3 V617F tox 1.4.
`CC1(C)Cc2nc3sc4c(=O)n(CC(N)=O)cnc4c3cc2CO1` gave MT stabilizer 2.2, BaF3 tox -3.3, APP 5UTR inh 0.7, bCat nuc transl -2.4, IEC-6 tox 2.5 and Ba/F3 V617F tox -6.1.
C[n+]1ccc(/C=C/c2ccc(Br)cc2)cc1 was read as MT stabilizer 7.3, BaF3 tox 83.4*, APP 5UTR inh -8.2, IEC-6 tox -2.0 and Ba/F3 V617F tox 79.1*.
Screening CC1CCCN(C(=O)Cn2nnc(-c3ccccc3F)n2)C1 (centres undefined) returned IEC-6 tox -4.2.
For COc1cc(C(C)=O)ccc1Oc1cc(NN2CCCCC2)c([N+](=O)[O-])cc1[N+](=O)[O-] the results were IEC-6 tox -4.8.
For Cc1ccc2oc(=O)c(/C=C(\O)C(C)(C)C)nc2c1 the results were MT stabilizer 2.2, BaF3 tox 2.4, APP 5UTR inh -4.4, bCat nuc transl -1.2, IEC-6 tox 0.5 and Ba/F3 V617F tox -1.5.
For CCOc1ccc2[nH]c(=O)c(CN(CC3COCCO3)C(=O)c3ccco3)cc2c1 (centres undefined) the results were bCat nuc transl -2.7.
`O=C(NNC(=O)C12CC3CC(CC(C3)C1)C2)c1cnccn1` gave MT stabilizer 4.0, BaF3 tox 1.1, APP 5UTR inh -0.5, IEC-6 tox -2.1 and Ba/F3 V617F tox -6.1.
Cc1ccc(C)c(N(C(=O)c2csnn2)C(C(=O)NC2CCCC2)c2cccnc2)c1 (centres undefined) was read as IEC-6 tox -0.7.
Screening Nc1cc(F)ccc1N1CCCCCC1 returned MT stabilizer 3.0, BaF3 tox 57.2*, APP 5UTR inh 2.4, bCat nuc transl -2.1, IEC-6 tox -5.3 and Ba/F3 V617F tox 38.9*.
COc1ccc(CCN=C(N)C(C)c2ccccc2)cc1OC (centres undefined) was read as BaF3 tox -5.6, APP 5UTR inh -5.8, bCat nuc transl 0.7, IEC-6 tox -8.7 and Ba/F3 V617F tox -2.9.
For Cc1ccc(C(=O)COC(=O)c2cccc(NC(=O)c3ccc([N+](=O)[O-])cc3[N+](=O)[O-])c2)cc1 the results were MT stabilizer 34.5*, BaF3 tox 3.3, APP 5UTR inh -163.5, IEC-6 tox -3.3 and Ba/F3 V617F tox 0.3.
